# According to PubChem BioAssay:
# Unmarked numbers belong to inactive results. Inconclusive results are not listed. Activity calls are given as the source filed them.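 Rule for the calls, unless noted: active = viability at or below 27.92% in each of two runs, the all-compound median minus 4 SD; inconclusive = no clear call, values can overlap the other calls; inactive = the rest.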
# Tests used:
# [1] = S. cerevisiae growth inhibition in permissive medium (OD615), pilot counter-assay for S. cerevisiae lifespan shortening project, permissive growth control (AID 705;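 active = growth inhibition above 25% in both replicates, a cutoff set 3 SD above the mean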); conditions: OD615, 24 h, at 10 µM, hits give high values
# In short: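 Material: engineered DeaD yeast; Compound: one dose 10 µM, DMSO 0.25% final; Detection: absorbance (optical density) at 615 nm; Buffer or medium: permissive raffinose/galactose medium; Timing: 24 h exposure, 30 °C.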
# [2] = S. cerevisiae growth inhibition in restrictive medium, OD615, pilot screen, restrictive growth control, yeast lifespan reduction project (AID 706;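 active = growth inhibition above a set limit, 3 SD over mean compound inhibition, in both replicates, cut at about 43% in these data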;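 note: modified DeaD lifespan yeast strain shifted to restrictive glucose medium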); conditions: OD615, 48 h, at 10 µM, hits give high values
# In short: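 Buffer or medium: restrictive glucose medium (CSMM-D); test system: modified S. cerevisiae; doses: single dose of 10 µM compound final, 0.25% DMSO; schedule: 48 h compound exposure at 30 °C; detection: absorbance (optical density) measured at 615 nm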
# [3] = doxorubicin toxicity protection in MRP-1 cells – H69AR cells, CellTiter-Glo, duplicate, MRP-1 activator project, pilot screen (AID 807;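 active = viability increase at or above a cutoff of the median across tested compounds plus 3 SD, cut at about 8.5% in these data, passing the limit was not always enough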;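 note: compound pretreatment 18-22 h then 72 h combined with doxorubicin; 0% = doxorubicin alone and 100% = vehicle without doxorubicin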); conditions: H69AR viability with doxorubicin, CellTiter-Glo luminescence; at 10 µM; hits give high values
# [4] = viability of HCT116 without oncogenic beta-catenin – human colon tumor cells, pilot screen (AID 823;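 active = cell viability at or below a set limit in both duplicate runs, the limit being the all-compound median minus 4 SD, cut at about 23% in these data, passing the limit was not always enough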;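 note: 0% = wells killed by 20 µM Hyamine and 100% = untreated DMSO cell wells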); conditions: HCT116 beta-catenin knockout viability, CellTiter-Glo, 60 h; at 10 µM; hits give low values
# [5] = viability of PTEN-null HCT116 cells – cell-based, HCT116 clonal line, CellTiter-Glo, pilot screen (AID 824); conditions: HCT116 PTEN-deleted viability, 60 h, at 10 µM, hits give low values;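 note: 0% = 20 µM Hyamine control and 100% = vehicle cell control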
# [6] = RAM pathway blockade in budding yeast – dse1pr::URA3 reporter, 5-FOA selection, pilot screen (AID 869;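 active = inhibition over a set limit, the all-compound mean plus 3 SD, in both replicate runs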;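 note: 0% = DMSO wells with no growth and 100% = 10 µM 1-NA-PP1 with full growth; RAM network block rescues cells from 5-FOA so hits raise OD615 growth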); conditions: S. cerevisiae dse1pr::URA3 5-FOA growth, OD615, 2 d; at 10 µM; hits give high values; strain carries analog-sensitive mutant Cbk1 kinase
# [7] = RAM signaling pathway blockade in yeast – S. cerevisiae, Pdr1DBD-CYC8 efflux-inhibited sensitized strain, primary screen (AID 1298;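 active = RAM network inhibition above 8.4% in each of two replicates, 3 SD over the compound average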;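 note: 0% = DMSO untreated cells without growth and 100% = 10 µM 1-NA-PP1 full growth; higher means more yeast growth rescued from 5-FOA killing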); conditions: S. cerevisiae cbk1-as DSE1-URA3 strain, 5-FOA growth OD615, 2 d; at 50 µM; hits give high values
Structure (SMILES),growth inhibition [1],growth inhibition [2],viability increase [3],viability [4],viability [5],inhibition [6],RAM network inhibition [7]
CC(=O)NC(CCS(C)(=O)=O)C(=O)Nc1ccc2c(c1)OCO2 (stereo not given),-0.69%,-1.89%,-0.58%,109%,95.5%,0.175%,2.15%
CCCCOC(=O)C(C)Oc1ccc(=O)n(-c2ccccc2)n1 (stereo not given),-4.39%,-6.44%,-1.41%,98%,88.4%,1.26%,2.76%
CC1c2[nH]c3ccccc3c2CCN1S(C)(=O)=O (stereo not given),2.66%,14.2%,-0.49%,98.4%,90.8%,0.31%,0.57%
COc1ccc(NC(=O)Cc2nc3ccccc3[nH]2)cc1,0.43%,6.96%,-1.06%,58.9%,92.5%,0.695%,-1.49%
CCn1c(-c2ccc(N)cc2)nc2ccccc21,-7.32%,7.48%,-3.43%,103%,83.5%,1.18%,0.72%
CC1Cc2nc(SCC(=O)NCc3ccco3)n(Cc3ccccc3)c(=O)c2S1 (stereo not given),-6.15%,-15.7%,-6.41%,91.1%,87.3%,3.45%,3.84%
O=C(CSCc1ccc(Cl)cc1)c1ccco1,-9.9%,0.15%,0.59%,96.5%,89.8%,0.695%,2.59%
CCCCN(C(=O)NC(=O)C1=C(N2CCOCC2)/C(=C/c2ccccc2)CC1)S(C)(=O)=O,-2.54%,-6.07%,-2.95%,86.1%,89.8%,0.17%,-0.73%
Cn1nnnc1SCC(=O)Nc1ccc(N2CCOCC2)cc1,-4.58%,7.83%,-1.01%,95.8%,97.5%,0.97%,0.68%
CCC(CO)N=CC1=C(O)CC(C)(C)CC1=O (stereo not given),3.97%,-5.8%,-0.8%,102%,98.8%,-0.06%,0.21%
CC1CCN(S(=O)(=O)N2CCC(C(=O)N3CCC(N(C)CC4CCCO4)CC3)CC2)CC1 (stereo not given),-0.85%,-5.09%,-1.16%,90.6%,95.3%,2.09%,0.73%
Cc1cc2oc3c(c(=O)c2cc1C)C(c1ccc(F)cc1)N(CCCN1CCOCC1)C3=O (stereo not given),4.43%,-11.3%,-2.77%,98.5%,96%,1.74%,1.83%
Cc1ccc(-c2nn(CC(=O)O)c(=O)c3ccccc23)cc1,-19.3%,-13.9%,1.3%,104%,96.2%,2.12%,1.1%
CC(CNC(=O)c1ccc(Br)o1)NC(=O)c1ccc(Br)o1 (stereo not given),-0.8%,2.43%,-0.71%,99%,97.8%,1.46%,1.17%
COc1cccc(-c2cc(N)nn2C(=O)Nc2ccc(Cl)cc2)c1,-15.4%,-29.3%,-2.28%,105%,90.7%,-0.025%,0.22%
COc1ccc(CCNC(=O)c2c(-c3ccccc3)noc2C)cc1OC,3.07%,-2.27%,0.19%,102%,101%,2.2%,0.43%
Brc1ccc(CSc2nnc(-c3ccccn3)n2Cc2ccco2)cc1,2.3%,28.9%,-3.69%,15.2% (active),15.7% (active),2.53%,7.63%
O=C(c1ccc2nc(N3CCOCC3)sc2c1)N1CCN(C(=O)c2ccco2)CC1,-4.29%,2.97%,-1.45%,105%,95.8%,0.86%,3.05%

Structure (SMILES),growth inhibition [1],growth inhibition [2],viability increase [3],viability [4],viability [5],inhibition [6],RAM network inhibition [7]
CCC/C(=C1/C(=O)CC(C)(C)C(C(=O)OC)C1=O)N1CCCC1 (stereo not given),-4.46%,5.2%,-1.41%,95.1%,97.5%,1.51%,-2.05%
NC(=O)NC1CCCc2c1[nH]c1ccc(Cl)cc21 (stereo not given),1.64%,3.78%,0.04%,89.9%,87.3%,1.15%,0.26%
CCCCNC(=O)CC1Nc2ccccc2NC1=O (stereo not given),5.04%,4.59%,-2.91%,113%,93%,0.83%,5.83%
Brc1ccc(C2Nc3cccc4cccc(c34)N2)o1,-13.8%,-9.64%,-0.34%,85.9%,92.5%,2.66%,1.71%
Cc1nn(C)c(C)c1S(=O)(=O)N(CC(=O)Nc1ccc2c(c1)OCO2)c1ccc(C(C)C)cc1,-19.5%,-7.85%,-2.38%,102%,99.4%,2.36%,2.62%
O=C(CN1CCN(c2ccccc2F)CC1)c1ccc2cc[nH]c2c1,-12.6%,-6.94%,-4.1%,100%,84.7%,2.02%,0.99%
O=C(NCc1ccc(F)cc1)C1CCC(=O)N1CCc1ccccc1 (stereo not given),-5.54%,7.93%,-0.77%,96.4%,93.2%,0.22%,-1.59%
Cc1ccc(-n2c3c(cc(C(=O)NCc4ccco4)c2=O)C(=O)CC(C)(C)C3)cc1,-5.76%,-4.77%,-5.37%,83%,85.6%,-0.235%,3.42%
CCc1ccccc1S(=O)(=O)Cc1ccc(C(=O)NC(C)C)o1,-2.43%,-2.4%,-1.52%,107%,97.6%,1.24%,3.36%
COc1ccc(N2C(=O)C3CCCN3C2c2cc(OC)c(OC)cc2OC)cc1 (stereo not given),8.35%,5.12%,-3.74%,102%,90.4%,0.47%,7.38%
COCCNC(=O)CN(c1ccccc1OC)S(C)(=O)=O,-6.76%,1.17%,0.7%,101%,101%,2.75%,0.67%
Cc1cccc(NC(=O)C2CCN(S(=O)(=O)c3cccc4cccnc34)CC2)c1,3.19%,11.8%,-1.52%,88.2%,81.8%,3.88%,2.49%
O=C(CC1SC(=Nc2ccccc2)N(CCCCO)C1=O)NCc1ccccc1 (stereo not given),-5.1%,-5.89%,-2.74%,89.5%,86.4%,0.065%,5.21%
COC(=O)C(C(=O)OC)=C(/C=C/N(C)C)N(C)C,-16.7%,-1.41%,-0.39%,99.2%,101%,1.26%,2.7%
CCN(CC)CCCN1C(=O)C(O)=C(C(=O)c2ccc(C)o2)C1c1cccs1 (stereo not given),0.37%,-6.93%,-4.04%,97.5%,96.2%,2.01%,2.8%
O=C(c1ccc(=O)[nH]c1)N(Cc1ccco1)C1(C(=O)NC2CCCCC2)CCCCC1,-20%,-18.9%,-3.3%,97.2%,92.5%,0.61%,1.87%
COC(=O)c1ccc(CSc2ncn[nH]2)o1,-2.62%,3.27%,0.51%,94.7%,97.5%,0.395%,3.38%
